Laboratory results taken from ChEMBL document CHEMBL1148376, “Synthesis, monoamine transporter binding properties, and behavioral pharmacology of a series of 3beta-(substituted phenyl)-2beta-(3'-substituted isoxazol-5-yl)tropanes” (J Med Chem, 2004).

How the values were obtained:
[1] = molecular target: Sodium-dependent dopamine transporter (Rattus norvegicus, UniProt P23977); assay: Inhibitory concentration required to inhibit dopamine transporter DAT was determined by using [3H]WIN-35428 radioligand
Chain of Sodium-dependent dopamine transporter (P23977 whole entry): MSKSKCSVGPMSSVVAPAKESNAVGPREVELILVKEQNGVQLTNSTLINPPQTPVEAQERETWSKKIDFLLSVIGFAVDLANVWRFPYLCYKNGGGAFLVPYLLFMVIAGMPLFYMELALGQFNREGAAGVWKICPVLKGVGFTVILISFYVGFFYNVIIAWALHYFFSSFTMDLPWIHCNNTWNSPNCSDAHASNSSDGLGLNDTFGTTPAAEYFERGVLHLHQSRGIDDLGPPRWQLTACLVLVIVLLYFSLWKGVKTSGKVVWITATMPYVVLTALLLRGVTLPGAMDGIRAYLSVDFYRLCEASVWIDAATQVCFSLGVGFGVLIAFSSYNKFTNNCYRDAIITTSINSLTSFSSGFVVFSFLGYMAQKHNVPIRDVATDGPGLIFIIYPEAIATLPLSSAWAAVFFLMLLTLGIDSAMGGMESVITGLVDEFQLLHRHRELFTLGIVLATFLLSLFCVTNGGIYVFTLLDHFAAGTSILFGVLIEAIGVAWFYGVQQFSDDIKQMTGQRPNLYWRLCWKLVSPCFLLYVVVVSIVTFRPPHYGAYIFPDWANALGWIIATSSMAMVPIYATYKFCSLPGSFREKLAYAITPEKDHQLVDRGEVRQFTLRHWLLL
Outline: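 Competition binding at the DAT with 0.5 nM [3H]WIN35,428 (final concentration). Other procedures follow earlier published methods.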

Mus musculus [2] = assay: Percent change in locomotor activity in mice at 3 mg/kg i.p. in 1 h.; type: functional; settings: route intraperitoneal
Outline: (§1)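 Mice habituated 1/2 h to photocell activity chambers, then injected ip with compound homogenized in 0.5% methyl cellulose (10 mL/kg); vehicle controls; N = 5 or 6 per dose. Photobeam interruptions recorded in 10-min bins for 4 h, grouped into 1-h bins; one-way ANOVA with Newman-Keuls post hoc test (p < 0.05).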

Mus musculus [3] = assay: Percent change in locomotor activity in mice at 3 mg/kg i.p. in 2 h.; type: functional; settings: route intraperitoneal; outline: as §1
Mus musculus [4] = assay: Percent change in locomotor activity in mice at 3 mg/kg i.p. in 3 h.; type: functional; settings: route intraperitoneal; outline: as §1
Mus musculus [5] = assay: Percent change in locomotor activity in mice at 3 mg/kg i.p. in 4 h.; type: functional; settings: route intraperitoneal; outline: as §1
Mus musculus [6] = assay: Percent change in locomotor activity in mice at 1 mg/kg i.p. in 1 h.; type: functional; settings: route intraperitoneal
Mus musculus [7] = assay: Percent change in locomotor activity in mice at 1 mg/kg i.p. in 2 h.; type: functional; settings: route intraperitoneal; outline: as §1
Mus musculus [8] = assay: Percent change locomotor activity in mice at 1 mg/kg i.p. in 3 h.; type: functional; settings: route intraperitoneal; outline: as §1
Mus musculus [9] = assay: Percent change in locomotor activity in mice at 1 mg/kg i.p. in 4 h.; type: functional; settings: route intraperitoneal; outline: as §1
Mus musculus [10] = assay: Percent change from vehicle in locomotor activity in mice at 10 mg/kg (ip) in 1 h; type: functional
Mus musculus [11] = assay: Percent change from vehicle in locomotor activity in mice at 10 mg/kg (ip) in 2 h; type: functional
Mus musculus [12] = assay: Percent change from vehicle in locomotor activity in mice at 10 mg/kg (ip) in 3 h; type: functional
Mus musculus [13] = assay: Percent change from vehicle in locomotor activity in mice at 10 mg/kg (ip) in 4 h; type: functional
Mus musculus [14] = species: Mus musculus; assay: Effective dose for locomotor activity in mice in the peak hour.; type: functional
Mus musculus [15] = species: Mus musculus; assay: Hour 1 ratio to cocaine was determined for locomotor activity in mice; type: functional
[16] = molecular target: T1, Norepinephrine transporter (Rattus norvegicus, UniProt Q9WTR4); assay: Binding affinity towards norepinephrine transporter was determined using [3H]nisoxetine radioligand.
T1 sequence (Q9WTR4 whole entry): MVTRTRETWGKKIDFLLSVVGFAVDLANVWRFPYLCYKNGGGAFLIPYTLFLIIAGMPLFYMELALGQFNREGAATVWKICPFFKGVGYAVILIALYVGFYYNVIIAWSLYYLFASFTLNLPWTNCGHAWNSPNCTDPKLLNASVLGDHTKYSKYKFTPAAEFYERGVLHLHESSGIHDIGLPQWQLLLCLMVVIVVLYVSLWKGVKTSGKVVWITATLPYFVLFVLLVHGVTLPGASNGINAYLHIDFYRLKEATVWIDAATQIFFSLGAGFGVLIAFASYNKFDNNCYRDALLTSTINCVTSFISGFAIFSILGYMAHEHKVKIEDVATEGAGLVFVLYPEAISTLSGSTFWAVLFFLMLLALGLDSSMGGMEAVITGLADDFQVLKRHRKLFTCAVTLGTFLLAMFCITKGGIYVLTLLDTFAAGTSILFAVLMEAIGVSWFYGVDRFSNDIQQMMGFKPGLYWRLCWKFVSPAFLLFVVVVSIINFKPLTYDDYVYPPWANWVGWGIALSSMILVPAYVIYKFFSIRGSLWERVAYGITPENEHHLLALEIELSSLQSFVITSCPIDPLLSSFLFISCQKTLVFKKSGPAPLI
Outline: (§2)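 Competition binding at the NET with 0.5 nM [3H]nisoxetine (final concentration). Other procedures follow earlier published methods.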

[17] = molecular target: T1, Norepinephrine transporter; assay: Inhibition of norepinephrine transporter (NET) determined using [3H]nisoxetine radioligand.; outline: as §2
Rattus norvegicus [18] = assay: Drug discrimination effect of compound in rats, expressed as percent of rats choosing the cocaine lever at dose 10 mg/kg (ip); type: functional
Rattus norvegicus [19] = assay: Drug discrimination effect of compound in rats, expressed as percent of rats choosing the cocaine lever at dose 3 mg/kg (ip); type: functional
Rattus norvegicus [20] = assay: Drug discrimination effect of compound in rats, expressed as percent of rats choosing the cocaine lever at dose 5.6 mg/kg (ip); type: functional
[21] = molecular target: T2, Sodium-dependent serotonin transporter (Rattus norvegicus, UniProt P31652); assay: Binding affinity towards serotonin transporter 5-HTT was determined using [3H]paroxetine radioligand.
T2 sequence (P31652 whole entry): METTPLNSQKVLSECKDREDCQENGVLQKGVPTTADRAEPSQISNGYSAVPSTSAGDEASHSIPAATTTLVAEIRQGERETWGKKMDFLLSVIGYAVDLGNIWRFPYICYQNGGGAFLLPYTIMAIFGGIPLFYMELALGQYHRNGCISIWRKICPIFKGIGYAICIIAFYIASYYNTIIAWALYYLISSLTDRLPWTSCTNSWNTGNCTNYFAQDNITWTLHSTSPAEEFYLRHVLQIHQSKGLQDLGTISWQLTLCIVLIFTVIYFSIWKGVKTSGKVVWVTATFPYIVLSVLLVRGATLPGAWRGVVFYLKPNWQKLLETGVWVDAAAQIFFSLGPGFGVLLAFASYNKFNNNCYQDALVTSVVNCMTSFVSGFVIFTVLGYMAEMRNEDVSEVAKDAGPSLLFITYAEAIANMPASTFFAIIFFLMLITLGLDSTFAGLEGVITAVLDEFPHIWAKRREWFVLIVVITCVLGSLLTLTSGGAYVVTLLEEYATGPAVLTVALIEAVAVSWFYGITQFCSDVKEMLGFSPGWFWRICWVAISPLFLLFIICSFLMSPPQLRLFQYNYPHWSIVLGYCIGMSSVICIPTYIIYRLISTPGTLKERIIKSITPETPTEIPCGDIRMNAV
Outline: (§3)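 Competition binding at the 5-HTT with 0.2 nM [3H]paroxetine (final concentration). Other procedures follow earlier published methods.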

[22] = molecular target: T2, Sodium-dependent serotonin transporter; assay: Inhibitory concentration required to inhibit serotonin transporter 5-HTT was determined by using [3H]paroxetine radioligand; outline: as §3
Rattus norvegicus [23] = assay: Effective dose for drug discrimination effect in rat (ip); type: functional
Outline: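 Cocaine-trained rat drug discrimination, FR10, 10-min sessions. Compound in 0.5% methyl cellulose given ip 15 min before session, usually to 7-8 rats per dose. Doses were raised from ≤20% to ≥80% cocaine-lever choice, capped at 30 mg/kg, >50% loss of pressing, or side effects.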

Row | SMILES | IC50 [1] | Change (Mus musculus [2]) | Change (Mus musculus [3]) | Change (Mus musculus [4]) | Change (Mus musculus [5]) | Change (Mus musculus [6]) | Change (Mus musculus [7]) | Change (Mus musculus [8]) | Change (Mus musculus [9]) | Change (Mus musculus [10]) | Change (Mus musculus [11]) | Change (Mus musculus [12]) | Change (Mus musculus [13]) | ED50 (Mus musculus [14]) | Ratio (Mus musculus [15]) | Ki [16] | IC50 [17] | Drug discrimination effect (Rattus norvegicus [18]) | Ki [21] | IC50 [22] | also measured
1 | CN1C2CCC1C(c1cc(-c3ccc(F)cc3)no1)C(c1ccc(Cl)cc1)C2 (stereo not drawn) | 1.86 nM | 271% | 463% | 479% | 392% | -26% | 38% | -77% | 37% | 729% | 832% | 514% | 767% | 2.8 mg/kg | 1.6 | 553 nM | 918 nM | 63% | 660 nM | 7260 nM | Drug discrimination effect (Rattus norvegicus [19]): 13%; Drug discrimination effect (Rattus norvegicus [20]): 43%
2 | Cc1ccc(C2CC3CCC(C2c2cc(C(C)C)no2)N3C)cc1 (stereo not drawn) | 4.5 nM | 329% | 241% | 207% | 70% | -1% | 29% | -20% | 24% | 637% | 532% | 765% | 576% | 4.7 mg/kg | 0.9 | 1550 nM | 2520 nM | 86% | 3900 nM | 42900 nM | Drug discrimination effect (Rattus norvegicus [19]): 25%; Drug discrimination effect (Rattus norvegicus [20]): 67%; ED50 (Rattus norvegicus [23]): 4.63 mg/kg
3 | CN1C2CC[C@@H]1C[C@H](c1ccc(Cl)cc1)C2c1cc(-c2ccccc2)no1 (stereo partly drawn) |  | 331% | 456% | 377% | 378% | 11% | 27% | 45% | 76% | 513% | 402% | 485% | 924% | 3.4 mg/kg | 1.1 | 220 nM | 2420 nM | 75% | 305 nM | 504 nM | Drug discrimination effect (Rattus norvegicus [19]): 29%; Drug discrimination effect (Rattus norvegicus [20]): 63%; ED50 (Rattus norvegicus [23]): 4.73 mg/kg
4 | CN1C2CCC1C(C(=O)Oc1ccccc1)C(c1ccc(Cl)cc1)C2 (stereo not drawn) |  |  |  |  |  |  |  |  |  |  |  |  |  |  |  | 213 nM | 2340 nM |  | 1780 nM | 2960 nM | 
5 | Cc1ccc(C2CC3CCC(C2C(=O)OC(C)C)N3C)cc1 (stereo not drawn) |  |  |  |  |  |  |  |  |  |  |  |  |  |  |  | 554 nM | 6090 nM |  | 1160 nM | 1930 nM | 
6 | Cc1ccc(C2CC3CCC(C2c2cc(C(C)(C)C)no2)N3C)cc1 (stereo not drawn) | 26 nM |  |  |  |  |  |  |  |  |  |  |  |  |  |  | 1820 nM | 3330 nM |  | 26000 nM | 295000 nM | 
7 | Cc1ccc(C2CC3CCC(C2c2cc(-c4ccccc4)no2)N3C)cc1 (stereo not drawn) | 1.58 nM | 244% | 369% | 283% | 329% | 48% | 139% | 89% | 154% | 526% | 663% | 363% | 141% | 2.5 mg/kg | 1.2 | 239 nM | 398 nM | 86% | 465 nM | 5110 nM | Drug discrimination effect (Rattus norvegicus [19]): 0%; Drug discrimination effect (Rattus norvegicus [20]): 75%; ED50 (Rattus norvegicus [23]): 4.88 mg/kg
